From ChEMBL document CHEMBL2384958, “Potential of lichen secondary metabolites against Plasmodium liver stage parasites with FAS-II as the potential target” (J Nat Prod, 2013)
In brackets after ≈: the same amount, converted by molar mass. Activity calls are given as the source filed them. The calls are words filed in the database; no cut-off is given here.

Columns and labels:
Danio rerio [1] = organism: Danio rerio; assay: Hepatotoxicity in zebrafish larva expressing fabp10a:DsRed2 assessed as change in liver size at 0.3 uM measured at 6 days postfertilization by fluorescence microscopic analysis; assay type: toxicity, organism-based; details: in vivo, 144 h
Outline: (§1)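 Transgenic fabp10a:DsRed2 zebrafish were raised at 28.5 °C on a 14 h light/10 h dark cycle. Larvae were sorted at 3 dpf for liver fluorescence and exposed to compounds at 10 per well, with 1% DMSO controls. General and heart toxicity were checked at 4 dpf, dosing went up to the maximum-tolerated concentration, and five liver phenotypes were scored at 6 dpf by fluorescence microscopy.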

[2] = Inhibition of Mycobacterium tuberculosis FabI using 2-dodecenoyl-CoA as substrate at pH 6.8
[3] = Inhibition of Plasmodium falciparum FabI using crotonoyl-CoA as substrate preincubated for 10 mins prior to substrate addition
Escherichia coli = assay: Antibacterial activity against Escherichia coli ATCC 8739; assay type: functional, organism-based; details: ATCC 8739, ATCC 8739
Outline: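 E. coli ATCC 8739 whole cells tested in triplicate by a previously reported method. Compounds were fully solubilized beforehand, with brief agitation or sonication used for DMSO solutions at high test concentrations (>120 μM).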

[4] = Inhibition of Plasmodium falciparum FabZ using crotonoyl-CoA as substrate preincubated for 10 mins prior to substrate addition
[5] = target: T1, Enoyl-[acyl-carrier-protein] reductase [NADH] FabI (Escherichia coli K-12, UniProt P0AEK4); assay: Inhibition of Escherichia coli FabI using 2-dodecenoyl-CoA as substrate at pH 8
T1 sequence (P0AEK4 whole entry): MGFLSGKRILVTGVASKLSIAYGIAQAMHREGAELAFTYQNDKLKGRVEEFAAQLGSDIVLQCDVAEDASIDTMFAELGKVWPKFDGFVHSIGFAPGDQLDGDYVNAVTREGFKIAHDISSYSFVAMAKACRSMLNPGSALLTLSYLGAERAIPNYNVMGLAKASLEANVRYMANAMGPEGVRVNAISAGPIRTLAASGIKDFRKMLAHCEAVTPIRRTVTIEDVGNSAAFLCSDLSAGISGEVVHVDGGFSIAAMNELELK

Plasmodium berghei [6] = assay: Antiplasmodial activity against liver stage of Plasmodium berghei ANKA expressing GFP infected in human Huh7.5 cells assessed as reduction in PB18S gene expression after 48 hrs by qRT-PCR analysis; assay type: functional, organism-based; details: Huh-7, 48 h
Outline: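 HuH7.5 cells infected with freshly dissected P. berghei GFP sporozoites (30 000 per 60 000 cells); 48 h culture with compounds (10 to 100 μM) at 37 °C, media changed every 24 h. Total RNA extracted, DNase treated; PB18S expression normalized to DMSO controls; IC50 estimated; atovaquone positive control.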

Danio rerio [7] = organism: Danio rerio; assay: Toxicity in zebrafish larva measured at 4 days postfertilization; assay type: organism-based; details: in vivo, 96 h
Outline: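 Transgenic fabp10a:DsRed2 larvae raised at 28.5 °C (14 h light/10 h dark), sorted for liver fluorescence at 3 dpf and exposed to compounds, 10 larvae per well; general and heart toxicity checked at 4 dpf to set maximum-tolerated concentration.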

[8] = Inhibition of Staphylococcus aureus FabI using dodecenoyl ACP at pH 7.8
[9] = system: Mycobacterium tuberculosis; assay: Antimycobacterial activity against Mycobacterium tuberculosis ATCC 27294; assay type: functional
[10] = Cytotoxicity against human Huh7.5 cells after 24 hrs by Cell-titerGlo luminescence assay; assay type: cell-based; details: Huh-7, 24 h
Outline: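 HuH7.5 human hepatoma cells (30 000/well) in advanced DMEM complete medium were exposed to compounds for 24 h, or to 0.1% DMSO as reference. Viability was read by CellTiter-Glo luminescence.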

Plasmodium berghei [11] = assay: Antiplasmodial activity against liver stage of Plasmodium berghei ANKA expressing GFP infected in human Huh7.5 cells assessed as decrease in size at 10 uM after 48 hrs by immunofluorescence analysis; assay type: functional, organism-based; details: Huh-7
Outline: (§2)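 HuH7.5 cells (50 000/well, chambered slides) were infected with 33 000 freshly dissected P. berghei GFP sporozoites and incubated 48 h with compound or 0.1% DMSO. Cells were fixed in 10% neutral buffered formalin and stained with mouse anti-Plasmodium HSP70 (FITC) plus Hoechst. Parasite size was imaged by fluorescence microscopy with a 40× objective.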

Plasmodium berghei [12] = assay: Antiplasmodial activity against liver stage of Plasmodium berghei ANKA expressing GFP infected in human Huh7.5 cells assessed as decrease in size at 1 uM after 48 hrs by immunofluorescence analysis; assay type: functional, organism-based; details: Huh-7; outline: as §2
[13] = Inhibition of Plasmodium falciparum FabG using acetoacetyl-CoA as substrate
Danio rerio [14] = organism: Danio rerio; assay: Hepatotoxicity in zebrafish larva expressing fabp10a:DsRed2 assessed as change in liver size at 3.6 to 60.2 uM measured at 6 days postfertilization by fluorescence microscopic analysis relative to control; assay type: toxicity, organism-based; details: in vivo, 144 h; outline: as §1
Plasmodium falciparum = assay: Antiplasmodial activity against blood stage of chloroquine and pyrimethamine-resistant Plasmodium falciparum K1 after 48 hrs by [3H]-hypoxanthine incorporation assay; assay type: functional, organism-based
Outline: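 0.4% parasitemia in assay medium with 15 μM hypoxanthine; compounds incubated 48 h before 3H-hypoxanthine added; run in duplicate.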

Danio rerio [15] = organism: Danio rerio; assay: Hepatotoxicity in zebrafish larva expressing fabp10a:DsRed2 assessed as reduction in liver size at 60.2 uM measured at 6 days postfertilization by fluorescence microscopic analysis; assay type: toxicity, organism-based; details: in vivo, 144 h; outline: as §1
KB = assay: Cytotoxicity against human KB cells after 72 hrs by Alamar Blue assay; assay type: functional, cell-based
Plasmodium berghei [16] = assay: microbe, parasite or virus in culture; details: Huh-7
Plasmodium = assay: Antiplasmodial activity against blood stage of Plasmodium; assay type: functional
Outline: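 P. falciparum K1 (chloroquine/pyrimethamine-resistant) culture with 3H-hypoxanthine incorporation read-out, run in duplicate. Assay medium held 15 μM hypoxanthine, parasitemia 0.4%, and compounds were incubated 48 h before 3H-hypoxanthine was added.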

Plasmodium berghei [17] = assay: microbe, parasite or virus in culture; details: ANKA, HepG2
Danio rerio [18] = organism: Danio rerio; assay: Hepatotoxicity in zebrafish larva expressing fabp10a:DsRed2 assessed as enlargement of liver at 15.5 uM measured at 6 days postfertilization by fluorescence microscopic analysis; assay type: toxicity, organism-based; details: in vivo, 144 h; outline: as §1
Staphylococcus aureus = assay: Antibacterial activity against Staphylococcus aureus ATCC 6538; assay type: functional
Outline: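 S. aureus ATCC 6538 whole cells tested in triplicate by a previously reported method. Compounds were fully solubilized beforehand, with brief agitation or sonication for high test concentrations (>120 μM) in DMSO.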

CC(=O)C1=C(O)C=C2Oc3c(C(C)=O)c(O)c(C)c(O)c3[C@@]2(C)C1=O [(+)-USNIC ACID]
Activity (Danio rerio [1]): Non-toxic
IC50 [2]: 190 µM
IC50 [3]: > 200 µM
IC50 (Escherichia coli): > 64 µM
IC50 [4]: > 200 µM
IC50 [5]: 47 µM
IC50 (Plasmodium berghei [6]): 2.3 µM
MTD (Danio rerio [7]): 0.3 µM
IC50 [8]: 190 µM
MIC [9]: 15.1 µM (≈ 5.2 µg/mL)
IC50 [10]: > 100 µM
Activity (Plasmodium berghei [11]): Active
Activity (Plasmodium berghei [12]): Active
IC50 [13]: > 200 µM

COc1cc(C)c(C(=O)Oc2cc(C)c(C(=O)O)c(O)c2)c(O)c1 [EVERNIC ACID]
Activity (Danio rerio [14]): >= 40%
IC50 (Plasmodium falciparum): 142 µM
IC50 [3]: 36.1 µM
IC50 (Escherichia coli): > 64 µM
IC50 [4]: 10.7 µM
Activity (Danio rerio [15]): Toxic
IC50 [5]: 90 µM
IC50 (Plasmodium berghei [6]): 77.3 µM
MTD (Danio rerio [7]): 60.2 µM
IC50 [8]: 170 µM
IC50 [10]: > 100 µM
Activity (Plasmodium berghei [11]): inactive
IC50 (KB): 190 µM
IC50 [13]: > 200 µM

COc1cc(NC(C)CCCN)c2ncccc2c1 (centres undefined) [PRIMAQUINE]
IC50 (Plasmodium berghei [16]): 7.5 µM
IC50 (Plasmodium): 1.4 µM
IC50 (Plasmodium berghei [17]): 7.5 µM

COc1cc(C(=O)O)c2c(c1C)OC(=O)c1c(C)cc(O)c(C=O)c1O2 [PSOROMIC ACID]
Activity (Danio rerio [14]): >= 40%
IC50 (Plasmodium falciparum): 29.2 µM
IC50 [3]: 71.4 µM
IC50 (Escherichia coli): > 64 µM
IC50 [4]: 35.2 µM
IC50 [5]: > 200 µM
IC50 (Plasmodium berghei [6]): 31.6 µM
MTD (Danio rerio [7]): 3.6 µM
IC50 [8]: > 200 µM
MIC [9]: 123 µM (≈ 44 µg/mL)
IC50 [10]: > 100 µM
Activity (Plasmodium berghei [11]): inactive
IC50 (KB): 31.6 µM
IC50 [13]: 183 µM

COC(=O)/C(=C1/OC(=O)C(c2ccccc2)=C1O)c1ccccc1 [VULPINIC ACID]
Activity (Danio rerio [14]): >= 40%
IC50 (Plasmodium falciparum): 48.5 µM
IC50 [3]: > 140 µM
Activity (Danio rerio [18]): Toxic
IC50 (Escherichia coli): > 64 µM
IC50 [4]: 20.5 µM
IC50 [5]: 84 µM
IC50 (Plasmodium berghei [6]): 10.2 µM
MTD (Danio rerio [7]): 15.5 µM
IC50 [8]: 90 µM
IC50 [10]: > 100 µM
Activity (Plasmodium berghei [11]): Active
MIC (Staphylococcus aureus): 32 µM (≈ 10.3 µg/mL)
IC50 [13]: > 200 µM
